Measurements published in paper PMC10205783 (Immuno-Oncology and Technology, 2023).
Values after ≈ are worked out from the molar mass of the structure shown.

Columns and labels:
[1] = system: bleomycin-induced pulmonary fibrosis; conditions: mouse; cited from earlier work
[2] = phase II, IPF patients, cited from earlier work
circulating LPA C18:2 [3] = assay: Pharmacodynamics in male CD1 mice: circulating LPA C18:2 after oral dose; format: in vivo
[4] = Pharmacokinetics in male CD1 mice: plasma exposure after oral gavage; format: in vivo; conditions: male CD1 mice, 3, 10 and 30 mg/kg oral gavage
[5] = system: stimulated human primary cells (lung epithelial cells and fibroblasts; lung fibroblasts only; renal epithelial cells with lung fibroblasts); assay: BioMAP Fibrosis phenotypic screening panel; format: cell-based; conditions: 6 μM, 48 h, TGF-β and TNF-α stimulated co-cultures
In short: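 Three co-culture systems of human primary cells: lung epithelial cells with lung fibroblasts, lung fibroblasts alone, renal epithelial cells with lung fibroblasts. Cells stimulated with TGF-β and TNF-α, then exposed 48 h to test compound at 0.24, 1.2 and 6 μM. Biomarkers quantified by ELISA. Significance envelope: 95% CI bounds of historical vehicle controls.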

[6] = system: bleomycin-induced pulmonary fibrosis; assay: Bleomycin-induced pulmonary fibrosis; format: in vivo, C57BL/6 mice
In short: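 Anaesthetised male C57BL/6 mice given intranasal bleomycin (0.6 mg/ml) or saline. Test compound 10 mg/kg or methocel/PBS vehicle by oral gavage twice daily from day 0 for 21 days; body weight monitored. Day 21: terminal plasma; BALF by two ice-cold saline lavages via tracheal cannula, supernatant after centrifugation. LPA species by LC-MS/MS; Mann–Whitney test.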

4T1 tumors = assay: 4T1 metastasis assay with resection of the primary tumor; format: in vivo, BALB/c mice
In short: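 Female BALB/c mice implanted surgically with 4T1 cells in the mammary fat-pad, n = 12 per group. Primary tumour resected at day 15 and weighed. Test compound 100 mg/kg b.i.d. by oral gavage. Lungs and bone marrow harvested 20 days after resection. Lungs fixed and H&E-stained for metastases. Bone marrow flushed from hind limbs, cultured in complete medium with 6-thioguanine 10 μg/ml, colonies crystal violet-stained.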

E0771 tumors = assay: E0771 orthotopic breast cancer model; format: in vivo, C57BL/6 mice
[7] = system: LPA1, LPA2, LPA3, LPA5, S1P1, S1P2, SP3, S1P4 and S1P5; SafetyScreen44 panel; assay: Off-target profiling on lipid receptor panel and SafetyScreen44 panel; format: binding
[8] = target: 5-hydroxytryptamine 2B (5-HT2B) receptor (Homo sapiens, UniProt P41595); assay: 5-HT2B receptor binding; conditions: only hit of the panels
Sequence of 5-hydroxytryptamine 2B (5-HT2B) receptor (P41595 whole entry): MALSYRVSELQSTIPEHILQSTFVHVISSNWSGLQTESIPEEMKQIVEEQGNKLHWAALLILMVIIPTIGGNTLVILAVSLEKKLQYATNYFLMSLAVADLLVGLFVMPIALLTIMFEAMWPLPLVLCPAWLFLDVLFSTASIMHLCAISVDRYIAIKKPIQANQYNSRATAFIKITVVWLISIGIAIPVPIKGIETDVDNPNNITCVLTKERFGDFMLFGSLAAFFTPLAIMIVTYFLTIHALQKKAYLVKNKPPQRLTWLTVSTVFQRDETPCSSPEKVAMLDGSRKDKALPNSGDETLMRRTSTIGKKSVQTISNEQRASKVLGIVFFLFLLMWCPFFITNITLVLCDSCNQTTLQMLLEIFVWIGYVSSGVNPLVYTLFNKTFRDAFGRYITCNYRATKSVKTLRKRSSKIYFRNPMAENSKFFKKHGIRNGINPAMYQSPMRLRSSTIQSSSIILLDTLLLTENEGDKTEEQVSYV

5-HT2B = 5-HT2B (Homo sapiens, UniProt P41595); assay: 5-HT2B antagonist confirmation; format: biochemical
Sequence of 5-HT2B (P41595 whole entry, species assumed): as the sequence (P41595 whole entry) above

hERG tail current = hERG tail current (Homo sapiens, UniProt Q12809); assay: GLP hERG assay; format: cell-based
Sequence of hERG tail current (Q12809 whole entry): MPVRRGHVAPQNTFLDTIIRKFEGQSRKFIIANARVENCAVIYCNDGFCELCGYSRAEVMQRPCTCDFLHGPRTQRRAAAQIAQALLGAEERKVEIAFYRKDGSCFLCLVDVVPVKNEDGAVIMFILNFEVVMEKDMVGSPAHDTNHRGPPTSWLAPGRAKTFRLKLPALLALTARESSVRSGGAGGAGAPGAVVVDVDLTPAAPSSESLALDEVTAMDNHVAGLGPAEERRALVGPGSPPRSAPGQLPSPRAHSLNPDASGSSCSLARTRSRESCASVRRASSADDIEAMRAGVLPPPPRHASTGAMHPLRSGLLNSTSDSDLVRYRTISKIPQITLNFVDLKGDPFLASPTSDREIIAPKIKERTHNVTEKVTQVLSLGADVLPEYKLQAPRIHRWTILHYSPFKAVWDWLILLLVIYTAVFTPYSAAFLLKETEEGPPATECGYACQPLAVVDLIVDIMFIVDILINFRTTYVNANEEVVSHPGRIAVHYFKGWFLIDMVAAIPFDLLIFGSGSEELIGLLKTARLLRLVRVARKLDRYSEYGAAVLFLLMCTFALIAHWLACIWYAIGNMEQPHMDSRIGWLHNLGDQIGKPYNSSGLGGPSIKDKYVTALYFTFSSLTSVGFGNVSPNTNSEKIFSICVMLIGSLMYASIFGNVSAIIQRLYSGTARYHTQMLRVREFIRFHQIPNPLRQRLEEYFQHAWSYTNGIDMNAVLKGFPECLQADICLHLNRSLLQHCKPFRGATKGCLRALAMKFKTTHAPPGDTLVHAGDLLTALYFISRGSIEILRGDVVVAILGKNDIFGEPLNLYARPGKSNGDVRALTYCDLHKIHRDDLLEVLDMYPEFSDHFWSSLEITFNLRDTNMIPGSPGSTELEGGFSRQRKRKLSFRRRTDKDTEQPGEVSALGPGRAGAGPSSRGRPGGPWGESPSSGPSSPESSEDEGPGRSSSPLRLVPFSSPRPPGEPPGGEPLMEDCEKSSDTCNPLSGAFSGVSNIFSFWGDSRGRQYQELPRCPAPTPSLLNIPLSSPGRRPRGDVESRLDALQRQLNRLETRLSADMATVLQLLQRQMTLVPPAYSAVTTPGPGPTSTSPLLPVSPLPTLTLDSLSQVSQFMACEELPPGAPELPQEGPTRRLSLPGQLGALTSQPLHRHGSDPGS

respiratory functions = assay: GLP safety pharmacology, respiratory functions in rats; format: in vivo
[9] = system: cardiovascular and neurobehavioral functions; assay: GLP safety pharmacology, cardiovascular and neurobehavioral functions in dogs; format: in vivo
[10] = 4-week GLP toxicology study in rats; format: in vivo
[11] = 4-week GLP toxicology study in dogs; format: in vivo
In vitro toxicology = conditions: based on absence of in vitro toxicology findings
circulating LPA C18:2 [12] = assay: First-in-human single ascending oral dose study: LPA C18:2 pharmacodynamics; format: in vivo, healthy male volunteers
[13] = system: tumor-infiltrating lymphocyte (TIL) migration; conditions: LPA chemorepulsion of T cells; cited from earlier work
[14] = First-in-human single ascending oral dose study: safety and pharmacokinetics
[15] = 4T1, 20 days after removal of primary tumor
[16] = single oral dose, healthy male volunteers

For `CCc1nc2c(C)cc(N3CCN(CC(=O)N4CC(O)C4)CC3)cn2c1N(C)c1nc(-c2ccc(F)cc2)c(C#N)s1` [ziritaxestat, 2-[[2-ethyl-6-[4-[2-(3-hydroxyazetidin-1-yl)-2-oxo-ethyl]piperazin-1-yl]-8-methyl-imidazo[1,2-a]pyridin-3-yl]-methyl-amino]-4-(4-fluorophenyl)thiazole-5-carbonitrile], the “efficacy in bleomycin-induced pulmonary fibrosis model” value [1] is given as “demonstrated efficacy”, the “plasma LPA C18:2 levels” value ([2]; 12 weeks) is given as “reducing” and the tolerability ([2]; 12 weeks) is given as “well tolerated”. The forced vital capacity ([2]; after 12 weeks of treatment) was “stabilizing”.

In the case of `C[C@H](NC(=O)CCc1nc2cccnc2n1Cc1ccc(OC(F)(F)F)cc1)c1ccc(Cl)cc1` [IOA-289], the ED50 (circulating LPA C18:2 [3]; Mus musculus, po, 1 h, read-out: ED50, reduction of circulating LPA C18:2) is reported as about 3 mg/kg, the “reduction of circulating LPA C18:2” value (circulating LPA C18:2 [3]; male CD1 mice, 3, 10 and 30 mg/kg oral gavage) is reported as “dose-dependent reduction” and the plasma exposure [4] is reported as “dose-proportional increase”. For the same compound, the “activity of EGFR” value [5] was “significantly decreased”, the “activity of MCP-1” value [5] was “significantly decreased” and the “activity of collagen III (Col-III)” value [5] was “significantly decreased”. The “activity of sIL-6” value [5] was “significantly decreased”, the “activity of sIL-8” value [5] was “significantly decreased” and the “activity of sVEGF” value [5] was “significantly decreased”. For the same compound, the “activity of αSMA” value [5] was “significantly decreased”, the “LPA C18:2 levels in BALF” value ([6]; BLM model, day 21) was “significantly reduced” and the “LPA C18:2 levels in plasma” value ([6]; BLM model, day 21) was “significantly reduced”. The “severity of the BLM model followed by body weight” value ([6]; compared with vehicle treatment) was “alleviated the severity substantially”, the “bone metastases (colony formation assay from bone marrow)” value (4T1 tumors; [15]) was “marked reduction” and the “metastatic burden in lungs (histology)” value (4T1 tumors; [15]) was “marked reduction”. The primary tumor growth (4T1 tumors; 4T1, primary tumor resected at day 15) was “no effect”, the tumor growth (E0771 tumors; E0771, 30 mg/kg b.i.d. oral from day 3 to day 40, compared with control group) was “reduced the tumor growth” and the complete tumor eradication (E0771 tumors; E0771, n = 10 per group) was “complete tumor eradication in two mice”. For the same compound, the off-target interactions [7] was “no to minimal potential off-target interactions”, the “binding to 5-HT2B receptor” value [8] was “sub-micromolar binding” and the IC50 (5-HT2B) was 2500 nM. For the same compound, the IC50 (hERG tail current) was 1030 nM, the “effects on respiratory functions” value (respiratory functions) was “no relevant effects” and the “effects on cardiovascular (including QTc changes) and neurobehavioral functions” value [9] was “no relevant effects”. For the same compound, the NOAEL at 4 weeks ([10]; rat, in vivo, po) was 300 mg/kg/day, the “main target organs for toxicity” value ([10]; rats, all findings reversible) was “the liver, the bone marrow and the stomach in both sexes and additionally the kidneys, the testes and thyroids in males” and the NOAEL at 4 weeks ([11]; dog, in vivo, po) was 60 mg/kg/day. For the same compound, the “main target organs for toxicity” value ([11]; dogs) was “the gastrointestinal tract, the liver, the bladder and the parotid gland”, the “risk for genotoxicity, phototoxicity and cytotoxicity” value (In vitro toxicology) was “low risk” and the IC50 (circulating LPA C18:2 [12]; Homo sapiens, po, read-out: IC50 on % LPA C18:2 reduction from baseline) was 0.015 µg/mL (≈ 0.0298 µM). The “circulating levels of LPA C18:2” value (circulating LPA C18:2 [12]; maximal inhibition at cohorts 4 and 5 dose levels) was “dose-related decrease”, the “time of peak inhibition of LPA C18:2 after dose” value (circulating LPA C18:2 [12]; single oral dose) was 1 to 2 h and the “TIL migration in vitro” value [13] was “can rescue”. For the same compound, the Tmax ([14]; male, human, in vivo, po) was 1 h, the “maximum plasma concentrations versus dose” value ([14]; single ascending oral doses, five cohorts) was “increased dose proportionally” and the adverse events [14, 16] was “no adverse events reported”. The safety and tolerability [14, 16] was “well tolerated”.
